The text below walks through data of ChEMBL document CHEMBL2429796, “Discovery and synthesis of novel benzofurazan derivatives as inhibitors of influenza A virus” (Bioorg Med Chem Lett, 2013).

One series concerns HEK-293T. Put plainly: Inhibition of influenza A virus HA-tagged polymerase acidic protien transfected in HEK293T cells after 24 hrs by ELISA. In kind it is cell-based. (ELISA stands for enzyme-linked immunosorbent assay.)
In the next series the test system is MDCK. Put plainly: Cytotoxicity against MDCK cells. Type of series: cell-based, Canis lupus familiaris. As to conditions: dog.
For the next series, the system named is Influenza A virus. Put plainly: Antiviral activity against Influenza A virus A/WSN/33(H1N1) infected in MDCK cells after 48 hrs by plaque reduction assay. In kind it is functional, organism-based, A/WSN/1933(H1N1). Summed up: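 Plaque-reduction assay in MDCK cells infected with influenza A/WSN/33 (H1N1). IC50 was determined only for compounds positive in an ELISA prescreen for binding to the polymerase PA subunit.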
On the technique in general: In a plaque reduction assay, fewer plaques than in the control indicate reduced infectivity or spread.

Where [1] appears, read: Influenza A virus, A/WSN/1933(H1N1), MDCK, 48 h, read-out: IC50.

The source made the active and inactive calls. The rule behind the calls is not given here. Bounds are passed on as bounds.

In general, IC50 refers to the concentration that inhibits the measured activity by half. Consider `O=[N+]([O-])c1ccc(Sc2ccccc2Br)c2nonc12`, for which the inhibition entry with HEK-293T is “Active”. The Cytotoxic concentration with MDCK came to 40 µM. Further, the IC50 with Influenza A virus (setting [1]) is over 10 µM.

Consider `O=[N+]([O-])c1cccc(CSc2ccc([N+](=O)[O-])c3nonc23)c1`, for which the inhibition result with HEK-293T was “Active”. The compound also yielded a Cytotoxic concentration with MDCK of 20 µM. In the series on Influenza A virus (setting [1]), the IC50 is 1 µM.

As to `O=[N+]([O-])c1ccc(Nc2ccc(O)cc2)c2nonc12`, the inhibition entry with HEK-293T was “Active”. Further, the IC50 result in the series with Influenza A virus (mdck) is on record as “Not Active”.

Take `O=[N+]([O-])c1ccc(OCc2ccccc2)c2nonc12`: the inhibition entry in the series on HEK-293T was “Active”. For the same compound, the IC50 result with Influenza A virus (mdck) was “Not Active”.

With `N#Cc1ccc(Oc2ccc([N+](=O)[O-])c3nonc23)cc1`, the inhibition entry in the series with HEK-293T was “Active”. In the series on Influenza A virus (mdck), the IC50 entry was “Not Active”.

For `O=[N+]([O-])c1ccc(Nc2ccccc2S)c2nonc12`, the inhibition entry with HEK-293T was “Active”. The Cytotoxic concentration in the series with MDCK is over 80 µM. For the same compound, the IC50 with Influenza A virus (setting [1]) is 20 µM.

For `O=[N+]([O-])c1ccc(SCc2ccc(Cl)cc2)c2nonc12`, the inhibition entry in the series on HEK-293T is “Active”. For the same compound, the IC50 entry with Influenza A virus (mdck) is on record as “Not Active”.

`O=[N+]([O-])c1ccc(Sc2ccccc2)c2nonc12`: the inhibition entry in the series with HEK-293T is “Active”. This compound came in with an Activity with MDCK of 20 µM. Also, in the series with Influenza A virus (mdck), the IC50 entry is “Not Active”.

On to `O=[N+]([O-])c1ccc(Oc2cccc(Br)c2)c2nonc12`, for which, in the series on HEK-293T, the inhibition entry is “Active”. Also, in the series on MDCK, the Cytotoxic concentration is over 40 µM. Besides, the IC50 in the series with Influenza A virus (setting [1]) is 20 µM.

Consider `COc1ccc(Oc2ccc([N+](=O)[O-])c3nonc23)cc1`, for which the inhibition result in the series on HEK-293T was “Active”. In the series on MDCK, this compound displayed a Cytotoxic concentration of 60 µM. Besides, the half-maximal inhibitory concentration (IC50) in the series with Influenza A virus (setting [1]) was 30 µM.

Take `O=[N+]([O-])c1ccc(SCc2ccc(F)cc2)c2nonc12`: the inhibition entry in the series with HEK-293T is “Active”. In the series on MDCK, this compound displayed a Cytotoxic concentration of 20 µM. The IC50 entry in the series on Influenza A virus (mdck) was “Not Active”.

For `O=[N+]([O-])c1ccc(Sc2ccc(F)cc2)c2nonc12`, the inhibition result in the series on HEK-293T is “Active”. For the same compound, the Cytotoxic concentration in the series on MDCK was 40 µM. The IC50 with Influenza A virus (setting [1]) turned out to be 5 µM.

With `O=[N+]([O-])c1ccc(Sc2ccc(Br)cc2)c2nonc12`, the inhibition result in the series with HEK-293T was “Active”. The same compound yielded a Cytotoxic concentration with MDCK of 40 µM. Further, in the series on Influenza A virus (setting [1]), the IC50 was determined as 10 µM.

`O=[N+]([O-])c1ccc(SCc2ccccc2)c2nonc12`: the inhibition entry in the series with HEK-293T was “Active”. This compound also returned an Activity in the series on MDCK of 20 µM. In addition, the IC50 result in the series on Influenza A virus (mdck) was “Not Active”.

On to `O=[N+]([O-])c1ccc(Oc2ccc(CCO)cc2)c2nonc12`, for which the inhibition entry with HEK-293T was “Active”. The compound further came in with a Cytotoxic concentration in the series on MDCK of 20 µM. In addition, the IC50 in the series on Influenza A virus (setting [1]) was determined as 10 µM.

Regarding `O=[N+]([O-])c1ccc(Sc2ccc(Cl)cc2)c2nonc12`, in the series with HEK-293T, the inhibition result was “Active”. Also, the Cytotoxic concentration with MDCK was found to be 40 µM. Besides, in the series on Influenza A virus (setting [1]), the IC50 worked out at 10 µM.

For `O=[N+]([O-])c1ccc(Sc2ccc([N+](=O)[O-])c3nonc23)cc1`, the inhibition entry in the series on HEK-293T was “Active”. In addition, the Cytotoxic concentration in the series on MDCK came to 40 µM. Besides, in the series with Influenza A virus (setting [1]), the IC50 worked out at 10 µM.

Consider `CNc1ccc(SCc2ccc(OC)cc2)c2nonc12`, for which the inhibition result in the series with HEK-293T was “Active”. The IC50 result in the series with Influenza A virus (mdck) was “Not Active”.

On to `Nc1cccc(Sc2ccc([N+](=O)[O-])c3nonc23)c1`, for which, in the series with HEK-293T, the inhibition result was “Active”. The Cytotoxic concentration with MDCK was found to be 40 µM. Further, the IC50 in the series with Influenza A virus (setting [1]) was 10 µM.

Consider `COc1ccc(CSc2ccc(Cl)c3nonc23)cc1`, for which the inhibition result in the series on HEK-293T was “Active”. In addition, in the series with Influenza A virus (mdck), the IC50 result is recorded as “Not Active”.

As to `O=[N+]([O-])c1ccc(Nc2ccccc2O)c2nonc12`, in the series with HEK-293T, the inhibition entry is “Active”. For the same compound, in the series on Influenza A virus (mdck), the IC50 result was “Not Active”.

For `COc1cccc(Oc2ccc([N+](=O)[O-])c3nonc23)c1`, in the series with HEK-293T, the inhibition result was “Active”. Also, the 50% inhibitory concentration (IC50) entry in the series on Influenza A virus (mdck) is “Not Active”.

Take `COc1ccc(CSc2ccc(NCc3ccccc3)c3nonc23)cc1`: the inhibition entry in the series with HEK-293T is “Active”. Further, the IC50 result with Influenza A virus (mdck) is “Not Active”.

Turning to `O=Cc1ccc(Oc2ccc([N+](=O)[O-])c3nonc23)cc1`, the inhibition result in the series on HEK-293T is “Active”. Moreover, the Cytotoxic concentration with MDCK was over 40 µM. Further, the half-maximal inhibitory concentration (IC50) with Influenza A virus (setting [1]) was determined as 20 µM.

For `O=[N+]([O-])c1ccc(SCc2ccc(Br)cc2)c2nonc12`, the inhibition entry in the series with HEK-293T is “Active”. This compound had a Cytotoxic concentration in the series with MDCK of over 10 µM. Moreover, in the series on Influenza A virus (setting [1]), the IC50 was at least 5 µM.

As for `COc1ccc(Sc2ccc([N+](=O)[O-])c3nonc23)cc1`, in the series on HEK-293T, the inhibition result was “Active”. The compound further yielded a Cytotoxic concentration in the series with MDCK of 40 µM. Besides, the IC50 result with Influenza A virus (mdck) was “Not Active”.
